Measured values of several laboratories.
Observed: metabolic stability
Host: rat

With `CC(C)CC(=O)OC[C@H]1O[C@@](C#N)(c2ccc3c(N)ncnn23)[C@H](O)[C@@H]1O` the hepatocyte CLint was > 318 µL/min/10⁶ cells (hepatocytes; 5 µM).
With `O=c1[nH]c2ccccc2n1C1CCN(CCCC(c2ccc(F)cc2)c2ccc(F)cc2)CC1` the microsomal CLint was 8.7 µL/min/mg (liver microsomes; 100 ng/mL).
With `C[C@]12CC[C@H]3[C@@H](CCC4=CC(=O)CC[C@@]43C)[C@@H]1CC[C@@H]2O` the scaled CLint was 2500 mL/min/kg (liver microsomes; 1 µM, pH 7.4).
The scaled CLint of `NCCOCC(=O)N1CCCC(C(=O)NCc2nc(-c3ccc(-c4ccc(F)cc4)cc3)cs2)C1` (centres unmarked) is reported as < 7 mL/min/kg (liver microsomes).
With `Cc1[nH]c(C)c(S(=O)(=O)Nc2ccc(S(=O)(=O)F)c(Cl)c2)c1C(=O)N1CCC(F)(F)C1` the microsomal CLint was 63.7 µL/min/mg (liver microsomes).
The microsomal CLint of `C[C@]12CC[C@H]3[C@@H](CCC4=CC(=O)CC[C@@]43C)[C@@H]1CC[C@@H]2O` is reported as 893 µL/min/mg (liver microsomes).
With `Cc1[nH]c(C)c(S(=O)(=O)Nc2ccc(S(F)(F)(F)(F)F)cc2)c1C(=O)N1CCC(F)(F)C1` the microsomal CLint was 39 µL/min/mg (liver microsomes).
`O=C1CCC(N2Cc3c(ccc4c3OCC43CCN(Cc4ccccc4)CC3)C2=O)C(=O)N1` (centres unmarked) has a scaled CLint of 22 mL/min/kg (liver microsomes; 1 µM).
